Reference: ChEMBL document CHEMBL1821716, “Pyrazolopyridine inhibitors of B-RafV600E. Part 2: structure-activity relationships” (Bioorg Med Chem Lett, 2011)

Key:
[1] = target: Serine/threonine-protein kinase B-raf (Homo sapiens, UniProt P15056, V600E); assay: Inhibition of full length B-Raf V600E mutant
[2] = Inhibition of basal ERK phosphorylation in human MALME-3M cells; type: cell-based
[3] = target: Tyrosine-protein kinase Srms (Homo sapiens) (UniProt Q9H3Y6); assay: Inhibition of SRMS at 1 uM
How it was run: (§1)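 Kinase selectivity panel reported as percent inhibition of each kinase at a single test-compound concentration. Values are means of at least two experiments.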

[4] = target: Tyrosine-protein kinase Fgr (Homo sapiens) (UniProt P09769); assay: Inhibition of FGR at 1 uM; how it was run: as §1
[5] = target: Protein-tyrosine kinase 6 (Homo sapiens) (UniProt Q13882); assay: Inhibition of PTK6 at 1 uM; how it was run: as §1
[6] = target: T1, Aurora kinase A (Homo sapiens) (UniProt O14965); assay: Inhibition of aurora A at 1 uM; how it was run: as §1
T1 sequence (whole entry): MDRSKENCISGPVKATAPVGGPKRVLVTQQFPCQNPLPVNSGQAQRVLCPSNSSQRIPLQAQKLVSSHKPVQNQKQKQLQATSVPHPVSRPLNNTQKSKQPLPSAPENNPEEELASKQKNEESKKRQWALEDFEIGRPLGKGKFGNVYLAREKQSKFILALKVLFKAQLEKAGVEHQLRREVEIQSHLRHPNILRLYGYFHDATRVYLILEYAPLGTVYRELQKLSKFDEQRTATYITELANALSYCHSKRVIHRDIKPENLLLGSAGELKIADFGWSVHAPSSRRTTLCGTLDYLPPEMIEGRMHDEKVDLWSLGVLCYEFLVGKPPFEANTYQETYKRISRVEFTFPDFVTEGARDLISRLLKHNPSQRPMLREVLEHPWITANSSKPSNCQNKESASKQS

[7] = target: Receptor-type tyrosine-protein kinase FLT3 (Homo sapiens) (UniProt P36888); assay: Inhibition of FLT3 at 1 uM; how it was run: as §1
[8] = target: Proto-oncogene tyrosine-protein kinase Src (Homo sapiens) (UniProt P12931); assay: Inhibition of SRC at 1 uM; how it was run: as §1
[9] = target: Tyrosine-protein kinase Lck (Homo sapiens) (UniProt P06239); assay: Inhibition of LCK at 1 uM; how it was run: as §1
Sequence of Tyrosine-protein kinase Lck (Homo sapiens) (P06239 2-509 limits assumed): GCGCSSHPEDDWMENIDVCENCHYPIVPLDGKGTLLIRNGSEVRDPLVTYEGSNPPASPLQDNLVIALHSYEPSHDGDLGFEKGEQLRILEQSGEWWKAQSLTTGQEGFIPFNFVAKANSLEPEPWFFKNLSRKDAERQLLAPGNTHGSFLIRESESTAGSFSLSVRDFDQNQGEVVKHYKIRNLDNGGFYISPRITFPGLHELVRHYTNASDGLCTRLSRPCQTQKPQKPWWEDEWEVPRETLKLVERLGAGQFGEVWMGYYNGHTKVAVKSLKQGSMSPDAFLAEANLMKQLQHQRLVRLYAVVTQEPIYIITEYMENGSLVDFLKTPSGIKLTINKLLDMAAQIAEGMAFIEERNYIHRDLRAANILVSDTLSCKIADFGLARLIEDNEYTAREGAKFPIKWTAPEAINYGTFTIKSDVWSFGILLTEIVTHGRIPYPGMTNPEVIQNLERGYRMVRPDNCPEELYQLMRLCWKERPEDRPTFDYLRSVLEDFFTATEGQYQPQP

Sequence of Serine/threonine-protein kinase B-raf (P15056 2-766 V600E limits assumed): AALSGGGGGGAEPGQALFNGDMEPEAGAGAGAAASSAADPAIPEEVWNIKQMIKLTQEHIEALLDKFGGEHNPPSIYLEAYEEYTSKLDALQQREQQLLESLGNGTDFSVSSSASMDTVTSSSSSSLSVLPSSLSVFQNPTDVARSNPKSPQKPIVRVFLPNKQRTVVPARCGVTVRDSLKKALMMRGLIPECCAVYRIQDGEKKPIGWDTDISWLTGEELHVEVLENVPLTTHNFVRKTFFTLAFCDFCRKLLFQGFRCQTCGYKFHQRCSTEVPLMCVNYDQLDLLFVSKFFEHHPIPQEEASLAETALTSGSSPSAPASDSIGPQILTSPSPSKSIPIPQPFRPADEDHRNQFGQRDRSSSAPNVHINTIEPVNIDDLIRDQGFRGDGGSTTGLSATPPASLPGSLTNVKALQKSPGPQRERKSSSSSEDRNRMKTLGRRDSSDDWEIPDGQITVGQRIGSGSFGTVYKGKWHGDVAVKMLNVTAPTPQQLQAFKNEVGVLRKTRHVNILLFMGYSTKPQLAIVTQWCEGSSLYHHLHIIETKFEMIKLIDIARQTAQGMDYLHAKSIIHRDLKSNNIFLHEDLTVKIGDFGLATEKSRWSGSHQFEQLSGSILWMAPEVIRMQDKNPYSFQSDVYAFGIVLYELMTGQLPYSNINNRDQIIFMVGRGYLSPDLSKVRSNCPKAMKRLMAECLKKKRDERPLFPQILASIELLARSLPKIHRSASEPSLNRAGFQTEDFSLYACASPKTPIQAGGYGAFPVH
Sequence of Tyrosine-protein kinase Fgr (Homo sapiens) (P09769 2-529 limits assumed): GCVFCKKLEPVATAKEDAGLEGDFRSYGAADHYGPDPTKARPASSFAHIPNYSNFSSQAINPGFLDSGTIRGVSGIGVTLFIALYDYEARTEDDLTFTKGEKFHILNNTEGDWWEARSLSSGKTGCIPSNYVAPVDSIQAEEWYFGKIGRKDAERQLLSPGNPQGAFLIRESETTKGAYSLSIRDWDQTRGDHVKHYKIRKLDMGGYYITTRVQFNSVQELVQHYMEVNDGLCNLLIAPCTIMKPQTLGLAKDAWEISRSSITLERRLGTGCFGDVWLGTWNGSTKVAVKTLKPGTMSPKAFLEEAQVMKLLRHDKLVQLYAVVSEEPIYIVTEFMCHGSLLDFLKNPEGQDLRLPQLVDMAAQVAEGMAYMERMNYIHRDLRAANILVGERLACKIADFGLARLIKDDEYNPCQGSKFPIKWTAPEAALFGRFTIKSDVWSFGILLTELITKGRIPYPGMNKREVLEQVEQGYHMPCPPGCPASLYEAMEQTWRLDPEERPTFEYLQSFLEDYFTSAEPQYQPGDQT
Sequence of Proto-oncogene tyrosine-protein kinase Src (Homo sapiens) (P12931 2-536 limits assumed): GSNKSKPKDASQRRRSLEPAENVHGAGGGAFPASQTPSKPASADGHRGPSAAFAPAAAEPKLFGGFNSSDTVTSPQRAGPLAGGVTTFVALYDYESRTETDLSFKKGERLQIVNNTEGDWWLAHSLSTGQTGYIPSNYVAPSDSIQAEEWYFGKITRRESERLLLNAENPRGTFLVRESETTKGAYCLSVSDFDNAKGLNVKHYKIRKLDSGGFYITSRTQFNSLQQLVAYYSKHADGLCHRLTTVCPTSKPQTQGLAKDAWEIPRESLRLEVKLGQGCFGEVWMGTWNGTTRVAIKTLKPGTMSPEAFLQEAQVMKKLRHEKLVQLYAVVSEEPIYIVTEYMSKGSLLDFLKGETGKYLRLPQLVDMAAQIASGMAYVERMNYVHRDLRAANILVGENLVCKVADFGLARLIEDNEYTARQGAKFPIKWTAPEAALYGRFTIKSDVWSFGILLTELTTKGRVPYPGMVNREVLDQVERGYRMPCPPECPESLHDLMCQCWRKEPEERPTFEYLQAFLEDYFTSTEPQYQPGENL
Sequence of Tyrosine-protein kinase Srms (Homo sapiens) (Q9H3Y6 whole entry): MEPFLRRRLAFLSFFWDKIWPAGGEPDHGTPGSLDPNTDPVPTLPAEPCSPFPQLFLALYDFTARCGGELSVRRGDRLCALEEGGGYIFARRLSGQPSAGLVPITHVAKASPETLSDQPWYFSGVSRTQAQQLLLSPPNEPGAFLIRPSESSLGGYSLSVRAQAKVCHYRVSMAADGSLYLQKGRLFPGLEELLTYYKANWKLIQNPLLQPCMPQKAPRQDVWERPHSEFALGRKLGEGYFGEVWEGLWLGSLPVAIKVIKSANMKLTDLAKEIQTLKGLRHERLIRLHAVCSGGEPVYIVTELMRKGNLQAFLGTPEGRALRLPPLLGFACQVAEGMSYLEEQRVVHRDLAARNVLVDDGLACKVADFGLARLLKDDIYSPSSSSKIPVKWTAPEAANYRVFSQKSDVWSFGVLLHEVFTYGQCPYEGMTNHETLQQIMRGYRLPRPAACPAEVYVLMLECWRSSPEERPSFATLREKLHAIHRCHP
Sequence of Receptor-type tyrosine-protein kinase FLT3 (Homo sapiens) (P36888 whole entry): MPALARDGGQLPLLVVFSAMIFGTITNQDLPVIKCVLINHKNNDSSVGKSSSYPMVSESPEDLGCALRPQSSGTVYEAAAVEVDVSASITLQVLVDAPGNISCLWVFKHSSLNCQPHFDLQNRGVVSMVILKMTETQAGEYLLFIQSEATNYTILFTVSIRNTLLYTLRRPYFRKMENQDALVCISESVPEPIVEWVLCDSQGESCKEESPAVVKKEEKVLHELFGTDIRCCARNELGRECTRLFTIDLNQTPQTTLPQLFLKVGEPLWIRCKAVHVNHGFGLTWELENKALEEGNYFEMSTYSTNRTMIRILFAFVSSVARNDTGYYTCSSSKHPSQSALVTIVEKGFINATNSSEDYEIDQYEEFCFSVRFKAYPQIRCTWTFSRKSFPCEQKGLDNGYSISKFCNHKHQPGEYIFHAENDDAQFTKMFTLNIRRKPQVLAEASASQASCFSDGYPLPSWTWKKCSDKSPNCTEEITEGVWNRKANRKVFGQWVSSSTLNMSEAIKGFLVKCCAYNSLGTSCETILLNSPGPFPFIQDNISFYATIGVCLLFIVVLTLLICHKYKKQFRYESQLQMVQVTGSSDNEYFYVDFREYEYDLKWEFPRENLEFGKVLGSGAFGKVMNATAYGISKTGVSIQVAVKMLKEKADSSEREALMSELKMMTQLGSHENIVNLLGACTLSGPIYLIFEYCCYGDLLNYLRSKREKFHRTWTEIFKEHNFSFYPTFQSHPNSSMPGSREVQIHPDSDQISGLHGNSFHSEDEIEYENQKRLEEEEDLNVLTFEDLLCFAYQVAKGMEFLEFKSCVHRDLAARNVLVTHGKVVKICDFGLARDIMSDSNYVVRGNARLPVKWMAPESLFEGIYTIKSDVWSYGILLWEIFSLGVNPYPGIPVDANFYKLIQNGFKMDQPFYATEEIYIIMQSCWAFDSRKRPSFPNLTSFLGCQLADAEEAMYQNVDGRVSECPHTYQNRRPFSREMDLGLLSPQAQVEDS
Sequence of Protein-tyrosine kinase 6 (Homo sapiens) (Q13882 whole entry, looked up): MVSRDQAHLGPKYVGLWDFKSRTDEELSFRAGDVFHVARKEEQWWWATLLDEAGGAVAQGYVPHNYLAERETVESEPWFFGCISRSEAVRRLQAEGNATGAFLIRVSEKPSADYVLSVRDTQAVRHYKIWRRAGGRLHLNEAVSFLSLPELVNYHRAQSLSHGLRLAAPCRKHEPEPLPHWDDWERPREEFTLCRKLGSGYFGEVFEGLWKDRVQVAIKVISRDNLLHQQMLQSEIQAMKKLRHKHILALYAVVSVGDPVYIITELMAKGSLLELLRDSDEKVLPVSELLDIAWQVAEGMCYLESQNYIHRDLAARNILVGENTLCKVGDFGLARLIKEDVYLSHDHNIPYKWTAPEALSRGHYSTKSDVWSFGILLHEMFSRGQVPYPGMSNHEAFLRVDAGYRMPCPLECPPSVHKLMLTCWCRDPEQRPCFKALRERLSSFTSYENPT

| Structure (SMILES) | IC50 [1] | IC50 [2] | other results |
| --- | --- | --- | --- |
| CCCS(=O)(=O)Nc1cc(F)cc(C(=O)Nc2cnc3[nH]nc(OC)c3c2)c1F | 7.5 nM | 80 nM |  |
| CCCS(=O)(=O)Nc1cc(F)c(F)c(C(=O)Nc2cnc3[nH]ccc3c2)c1F | 19 nM | 410 nM |  |
| CCCS(=O)(=O)Nc1ccc(F)c(C(=O)Nc2cnc3[nH]ccc3c2)c1C | 680 nM |  |  |
| CCCS(=O)(=O)Nc1cccc(C(=O)Nc2cnc3[nH]ccc3c2)c1F | 87 nM | 290 nM |  |
| COc1n[nH]c2ncc(NC(=O)c3c(F)ccc(NS(=O)(=O)c4ccc(F)cc4)c3F)cc12 | 46 nM | 340 nM |  |
| CCCS(=O)(=O)Nc1ccc(Cl)c(C(=O)Nc2cnc3[nH]ccc3c2)c1F | 17 nM | 190 nM |  |
| CCCS(=O)(=O)Nc1ccc(F)c(C(=O)Nc2cnc3[nH]ncc3c2)c1F |  | 62 nM |  |
| COc1n[nH]c2ncc(NC(=O)c3c(F)ccc(NS(=O)(=O)c4cccnc4)c3F)cc12 | 0.5 nM | 83 nM |  |
| CCS(=O)(=O)Nc1ccc(F)c(C(=O)Nc2cnc3[nH]nc(OC)c3c2)c1F | 25 nM | 62 nM |  |
| CCN(C)S(=O)(=O)Nc1ccc(F)c(C(=O)Nc2cnc3[nH]ccc3c2)c1F | 400 nM | 340 nM |  |
| CCCS(=O)(=O)Nc1ccc(Cl)c(C(=O)Nc2cnc3[nH]ccc3c2)c1 | 88 nM | 2100 nM |  |
| O=C(Nc1cnc2[nH]ccc2c1)c1c(F)ccc(NS(=O)(=O)CCCF)c1F | 19 nM | 75 nM |  |
| CCCCS(=O)(=O)Nc1ccc(F)c(C(=O)Nc2cnc3[nH]ccc3c2)c1F | 40 nM | 120 nM |  |
| O=C(Nc1cnc2[nH]ccc2c1)c1c(F)ccc(NS(=O)(=O)CC2CC2)c1F | 29 nM | 230 nM |  |
| CCCS(=O)(=O)Nc1ccc(F)c(C(=O)Nc2cnc3[nH]nc(OCC4CCC4)c3c2)c1F | 3.5 nM | 76 nM |  |
| CCCS(=O)(=O)Nc1ccc(OC)c(C(=O)Nc2cnc3[nH]nc(OC)c3c2)c1F | 2600 nM |  |  |
| CCCS(=O)(=O)Nc1ccc(F)c(C(=O)Nc2cnc3[nH]cc(CC)c3c2)c1F | 19 nM | 290 nM |  |
| CCCS(=O)(=O)Nc1ccc(F)c(C(=O)Nc2cnc3[nH]nc(OCC(F)(F)F)c3c2)c1F | 5.3 nM | 28 nM |  |
| COc1n[nH]c2ncc(NC(=O)c3c(F)ccc(NS(=O)(=O)CC(C)C)c3F)cc12 | 4.5 nM | 11 nM |  |
| COc1n[nH]c2ncc(NC(=O)c3c(F)ccc(NS(=O)(=O)N(C)C)c3F)cc12 | 18 nM | 63 nM |  |
| CCCS(=O)(=O)Nc1ccc(Cl)c(C(=O)Nc2cnc3[nH]nc(OC)c3c2)c1 | 61 nM | 250 nM |  |
| COc1n[nH]c2ncc(NC(=O)c3c(F)ccc(NS(=O)(=O)c4cccc(F)c4)c3F)cc12 | 0.7 nM | 12 nM | inhibition [3]: 98%; inhibition [4]: 98%; inhibition [5]: 101%; inhibition [6]: 52%; inhibition [7]: 77%; inhibition [8]: 77%; inhibition [9]: 96% |
| CCCS(=O)(=O)Nc1cc(F)c(F)c(C(=O)Nc2cnc3[nH]nc(OC)c3c2)c1F | 2.3 nM | 100 nM |  |

| Structure (SMILES) | IC50 [1] | IC50 [2] | other results |
| --- | --- | --- | --- |
| CCCS(=O)(=O)Nc1ccc(F)c(C(=O)Nc2cnc3[nH]nc(C(F)(F)F)c3c2)c1F | 5.8 nM | 280 nM |  |
| CN(C)S(=O)(=O)Nc1ccc(F)c(C(=O)Nc2cnc3[nH]ccc3c2)c1F | 200 nM | 260 nM |  |
| CCNS(=O)(=O)Nc1ccc(F)c(C(=O)Nc2cnc3[nH]nc(OC)c3c2)c1F | 18 nM | 180 nM |  |
| CCCS(=O)(=O)Nc1ccc(F)c(C(=O)Nc2cnc3[nH]nc(O[C@@H]4CCOC4)c3c2)c1F | 6.9 nM | 62 nM |  |
| COc1n[nH]c2ncc(NC(=O)c3c(F)ccc(NS(=O)(=O)c4ccccc4F)c3F)cc12 | 1.8 nM | 9.1 nM |  |
| COc1n[nH]c2ncc(NC(=O)c3c(F)ccc(NS(=O)(=O)CC4CC4)c3F)cc12 | 17 nM | 31 nM |  |
| O=C(Nc1cnc2[nH]ccc2c1)c1c(F)ccc(NS(=O)(=O)CCC(F)(F)F)c1F | 33 nM | 270 nM |  |
| COc1n[nH]c2ncc(NC(=O)c3c(F)ccc(NS(=O)(=O)C4CC4)c3F)cc12 | 63 nM | 170 nM |  |
| COc1n[nH]c2ncc(NC(=O)c3c(F)ccc(NS(=O)(=O)NCC(F)F)c3F)cc12 | 13 nM | 500 nM |  |
| CCCS(=O)(=O)Nc1ccc(F)c(C(=O)Nc2cnc3[nH]nc(CC)c3c2)c1F | 9.2 nM | 84 nM |  |
| CCCS(=O)(=O)Nc1ccc(F)c(C(=O)Nc2cnc3[nH]nc(Br)c3c2)c1F |  | 44 nM |  |
| CC(C)CS(=O)(=O)Nc1ccc(F)c(C(=O)Nc2cnc3[nH]ccc3c2)c1F | 140 nM | 200 nM |  |
| CCCS(=O)(=O)Nc1ccc(F)c(C(=O)Nc2cnc3[nH]cc(I)c3c2)c1F | 2.2 nM | 60 nM |  |
| COc1n[nH]c2ncc(NC(=O)c3c(F)ccc(NS(=O)(=O)c4cn(C)cn4)c3F)cc12 |  | > 10000 nM |  |
| CCCS(=O)(=O)Nc1ccc(F)c(C(=O)Nc2cnc3[nH]cc(Br)c3c2)c1F |  | 39 nM |  |
| O=C(Nc1cnc2[nH]ccc2c1)c1c(F)ccc(NS(=O)(=O)CC(F)(F)F)c1F | 38 nM | 2600 nM |  |
| COc1n[nH]c2ncc(NC(=O)c3c(F)ccc(NS(=O)(=O)CCCF)c3F)cc12 | 1.3 nM | 13 nM |  |
| CCCS(=O)(=O)Nc1ccc(Cl)c(C(=O)Nc2cnc3[nH]nc(OC)c3c2)c1Cl | 1.4 nM | 40 nM |  |
| CCCS(=O)(=O)Nc1ccc(F)c(C(=O)Nc2cnc3[nH]nc(OCC)c3c2)c1F | 2.4 nM | 12 nM |  |
| CCCS(=O)(=O)Nc1ccc(Cl)c(C(=O)Nc2cnc3[nH]nc(OC)c3c2)c1F |  | 20 nM |  |
| COc1n[nH]c2ncc(NC(=O)c3c(F)ccc(NS(=O)(=O)c4ccccn4)c3F)cc12 | 16 nM | 280 nM |  |
| CCCS(=O)(=O)Nc1ccc(F)c(C(=O)Nc2cnc3[nH]ccc3c2)c1 | 210 nM |  |  |
| CCCS(=O)(=O)Nc1ccc(C)c(C(=O)Nc2cnc3[nH]ccc3c2)c1F | 170 nM | 1400 nM |  |

| Structure (SMILES) | IC50 [1] | IC50 [2] | other results |
| --- | --- | --- | --- |
| COc1n[nH]c2ncc(NC(=O)c3c(F)ccc(NS(=O)(=O)c4cccs4)c3F)cc12 | 0.2 nM | 30 nM |  |
| CCCS(=O)(=O)Nc1ccc(Cl)c(C(=O)Nc2cnc3[nH]ccc3c2)c1Cl | 8.3 nM | 206 nM |  |
| CCCS(=O)(=O)Nc1cc(F)cc(C(=O)Nc2cnc3[nH]ccc3c2)c1F | 76 nM | 400 nM |  |
| CCCS(=O)(=O)Nc1ccc(F)c(C(=O)Nc2cnc3[nH]nc(OC)c3c2)c1OC | 110 nM | 180 nM |  |
| O=C(Nc1cnc2[nH]ccc2c1)c1c(F)ccc(NS(=O)(=O)N2CCCC2)c1F | 120 nM | 170 nM |  |
| COc1n[nH]c2ncc(NC(=O)c3c(F)ccc(NS(=O)(=O)c4ccccc4)c3F)cc12 |  | 17 nM |  |
| COc1n[nH]c2ncc(NC(=O)c3c(F)ccc(NS(=O)(=O)c4cc(F)ccc4F)c3F)cc12 | 1 nM | 20 nM |  |
| CCCS(=O)(=O)Nc1cccc(C(=O)Nc2cnc3[nH]nc(OC)c3c2)c1F | 13 nM | 38 nM |  |
| CCCS(=O)(=O)Nc1ccc(F)c(C(=O)Nc2cnc3[nH]nc(OCC4COC4)c3c2)c1F | 4.2 nM | 43 nM |  |
| CCCS(=O)(=O)Nc1ccc(F)c(C(=O)Nc2cnc3[nH]cc(C(F)(F)F)c3c2)c1F | 6.2 nM | 230 nM |  |
| COc1n[nH]c2ncc(NC(=O)c3c(F)ccc(NS(=O)(=O)NC(C)C)c3F)cc12 | 110 nM | 630 nM |  |
| CCCS(=O)(=O)Nc1ccc(F)c(C(=O)Nc2cnc3[nH]nc(I)c3c2)c1F | 1.8 nM | 36 nM |  |
| CCN(C)S(=O)(=O)Nc1ccc(F)c(C(=O)Nc2cnc3[nH]nc(OC)c3c2)c1F | 29 nM | 28 nM |  |
| CCCS(=O)(=O)Nc1ccc(F)c(C(=O)Nc2cnc3[nH]ccc3c2)c1F |  | 94 nM |  |
| O=C(Nc1cnc2[nH]ccc2c1)c1c(F)ccc(NS(=O)(=O)C2CC2)c1F | 99 nM | 710 nM |  |
| CCCS(=O)(=O)Nc1ccc(F)c(C(=O)Nc2cnc3[nH]cc(C)c3c2)c1F | 16 nM | 62 nM |  |
| CCCS(=O)(=O)Nc1ccc(F)c(C(=O)Nc2cnc3[nH]nc(OC)c3c2)c1F |  | 19 nM | inhibition [3]: 94%; inhibition [4]: 88%; inhibition [5]: 83%; inhibition [6]: 1%; inhibition [7]: 52%; inhibition [8]: 22%; inhibition [9]: 56% |
| COc1n[nH]c2ncc(NC(=O)c3c(F)ccc(NS(=O)(=O)Cc4ccccc4)c3F)cc12 | 190 nM | 830 nM |  |
| COc1n[nH]c2ncc(NC(=O)c3c(F)ccc(NS(=O)(=O)c4ccco4)c3F)cc12 | 0.7 nM | 66 nM |  |
| CCCS(=O)(=O)Nc1ccc(F)c(C(=O)Nc2cnc3[nH]nc(OC)c3c2)c1C(F)(F)F | 530 nM |  |  |
| CCCS(=O)(=O)Nc1ccc(F)c(C(=O)Nc2cnc3[nH]nc(OC)c3c2)c1 | 150 nM | 350 nM |  |
| CCCS(=O)(=O)Nc1ccc(F)c(C(=O)Nc2cnc3[nH]nc(C)c3c2)c1F |  | 86 nM |  |
